Measured values gathered from unrelated publications.
Cell line: HepG2
Read-out: cell growth or viability

SMILES | assay | conditions | CC50 [µM]
CC(C)N(c1ccc(NC(=O)CN(C)c2ccccc2N2CCCC2=O)cc1)c1ccc(Cl)c(F)c1 | ATP luminescence | 48 h | > 40
c1cc(-c2ccc3ncnc(Nc4ncco4)c3c2)nc(N2CCOCC2)n1 | MTT | 48 h | 26
CC(=O)[C@]1(O)Cc2c(O)c3c(c(O)c2[C@@H](O[C@H]2C[C@H](N)[C@H](O)[C@H](C)O2)C1)C(=O)c1ccccc1C3=O | ATP luminescence | 72 h | 0.14
CN(CC(=O)Nc1ccc(N(C)c2ccc(Cl)c(Cl)c2)cc1)c1ccccc1N1CCCC1=O | ATP luminescence | 48 h | > 40
CN1CCN(c2cccc(-c3ccc4ncnc(Nc5ccc([N+](=O)[O-])c(C(F)(F)F)c5)c4c3)c2)CC1 | MTT | 48 h | 34
N=C(CC(O)c1nc2cc(F)ccc2c2ccc(F)cc12)Nc1ccc(F)cc1 (centres unmarked) | neutral red | 24 h | 19.4
O=C1c2ccccc2C(=O)c2c(NCCc3ccc(O)cc3)ccc(NCCc3ccc(O)cc3)c21 | ATP luminescence | 72 h | 16.1
c1cc(-c2ccc3ncnc(NC4CCOCC4)c3c2)cc(N2CCOCC2)c1 | MTT | 48 h | 26
CC(C)N(c1ccc(C#N)cc1)c1ccc(NC(=O)CN(C)c2ccccc2N2CCCC2=O)cn1 | ATP luminescence | 48 h | > 40
N=C(CC(O)c1cc2cccnc2c2cccnc12)Nc1ccc(F)cc1 (centres unmarked) | neutral red | 24 h | 265
CCC(C)N(c1ccc(C)cc1)c1ccc(NC(=O)CN(C)c2ccccc2N2CCCC2=O)cc1 (centres unmarked) | ATP luminescence | 48 h | > 40
CN1CCN(c2cccc(-c3ccc4ncnc(Nc5ccc(Cl)c(C(F)(F)F)c5)c4c3)c2)CC1 | MTT | 48 h | 15
CO[C@H]1/C=C/O[C@@]2(C)Oc3c(C)c(O)c4c(c3C2=O)C2=NC3(CCN(CC(C)C)CC3)NC2=C(NC(=O)/C(C)=C\C=C\[C@H](C)[C@H](O)[C@@H](C)[C@@H](O)[C@@H](C)[C@H](OC(C)=O)[C@@H]1C)C4=O |  | 48 h | 170
O=[N+]([O-])c1ccc(Nc2ncnc3ccc(-c4cccc(N5CCOCC5)c4)cc23)cc1C(F)(F)F | MTT | 48 h | > 40
CCCCCCNc1nc(NC2CCN(C)CC2)c2cc(OC)c(OC)cc2n1 | ATP luminescence | 72 h | 2.03
N=C(CC(O)c1nc2ccccc2c2ccccc12)Nc1ccc(F)cc1 (centres unmarked) | neutral red | 24 h | 48.5
CN(CC(=O)Nc1ccc(N(C)c2ccc(Cl)cc2)c(Cl)c1)c1ccccc1N1CCCC1=O | ATP luminescence | 48 h | > 40
